# Screening data (PubChem)
# T cruzi inh: inhibitors of intracellular T. cruzi growth, primary screen, luminescence, NIH3T3 host cells; T. cruzi beta-gal in NIH3T3, 90 h; inhibition, % (concentration not given with the values); actives 1.4% (n = 300,000);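 active means mean inhibition across valid replicates above about 55%, limit read from the data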;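 further: signal also drops with host cell toxicity which is not excluded here; higher percent means less beta-gal luminescence so fewer parasites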
#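 System: NIH/3T3 fibroblasts plus reporter T. cruzi. Medium: DMEM plus 2% FBS. Probe or stimulus: 5000 reporter trypomastigotes per well. Compound: single 50 nL compound addition per well in DMSO. Incubation: co-culture of at least 90 h after 3 h attachment. Detection: GalScreen β-gal luminescence, detergent lysis, 60 min. Evaluation: parasite load inhibition, %.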
# XBP1 UPR activ: activators of adaptive XBP1 UPR arm, primary screen, cell-based, CHO-XBP1 luciferase reporter, luminescence, uHTS; IRE1-XBP1 UPR activation; percent of tunicamycin response, DMSO as zero; activation, % at 20 µM; actives 0.33% (n = 330,000);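 active means versus positive control, 20 µM dose yields 30% or more activation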
#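 Material: IRE1-XBP1 luciferase reporter CHO line / Quantity: one thousand reporter cells per well / Buffer or medium: F12 with 10% serum / Compound: 20 µM single concentration, DMSO 1% / Times: 6 h treatment, 37 °C / Detection: Steady-Glo luciferase glow luminescence, 10 min after reagent addition / Benchmarks: tunicamycin high, DMSO low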
# Beta cell apopt: inhibitors of cytokine-induced beta cell apoptosis, primary screen, luminescence | protection from apoptosis, % (concentration not given with the values) | AID 435005, 2010 | INS-1E cytokine-induced death, ATP luminescence, 48 h; percent of positive-control rescue, neutral wells zero | actives 0.8% (n = 300,000);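 active means Every replicate reaches about 75%, or at least half do and their mean reaches it too, limit read from the data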;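 further: higher means more ATP so stronger rescue from cytokine killing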
# CSC inhib: cancer stem cell viability inhibitors, primary screen, luminescence | cancer stem cell-like cells viability | inhibition, % at 7.5 µM | actives 1.1% (n = 300,000) | AID 2717, 2010; in the data active means inhibition above about 75%; tested in HMLE shEcad cells
# UPR CHOP act: activators of apoptotic CHOP UPR arm, primary screen, cell-based, CHO-CHOP luciferase reporter, luminescence, uHTS; activation, % at 10 µM; UPR activation; percent of tunicamycin response over DMSO baseline; AID 449763, 2010; actives 0.34% (n = 330,000);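 active means at 10 µM dose, activation of 40% or more, normalized to positive control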
#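 Assay system: CHO-CHOP cells, stable luciferase reporter of PERK-eIF2a-CHOP signalling / Buffer or medium: F12 plus 10% serum / Compound dosing: one dose, 10 µM in 0.5% DMSO / Times: 6 h compound treatment, 37 °C / Technique: luciferase luminescence / Read-out: % reporter activation, DMSO baseline versus tunicamycin full activation / Benchmarks: tunicamycin and DMSO controls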
# Mdm2 MdmX PPI: inhibitors of human Mdm2-MdmX association, primary screen, cell-based, luminescence, split luciferase, SaOS-2, uHTS; AID 485346, 2010; actives 3% (n = 330,000); inhibition, % at 8 µM; SaOS-2 split-luciferase Mdm2/MdmX complementation;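 active means inhibition of at least 50% at 8 µM in the primary screen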
# Hits are given with their value; - = inactive; . = no result shown. An excerpt weighted towards active compounds, which were near 5% of everything screened.
SMILES,T cruzi inh,XBP1 UPR activ,Beta cell apopt,CSC inhib,UPR CHOP act,Mdm2 MdmX PPI
C/C(=N\NC(N)=S)C1C2C3CC4C5CC(C42)C1C53 (centres undefined),77,-,-,.,-,-
COC(CNC(=O)c1ccc2c3c(onc13)-c1ccccc1C2=O)OC,-,-,-,84,-,-
Cc1cc(N2CCN(C)CC2)nc2ccc(NC(=S)N3CCN(c4ccc(Cl)cc4)CC3)cc12,61,-,-,109,-,-
O=C(c1ccc(CSc2nc3ccncc3[nH]2)cc1)N1CCN(c2cccc(Cl)c2)CC1,55,-,-,-,-,-
Cc1ccccc1CNc1ccc(C(CC(N)=O)NC(=O)c2ccccc2)cc1[N+](=O)[O-] (centres undefined),-,-,-,78,-,-
Oc1nc(Nc2ccc(F)cc2)sc1/C=C1\C=Nc2ccccc21,-,-,-,-,-,-
c1ccc(-c2cc(-c3ccncc3)nc3ccc4ccccc4c23)cc1,-,-,-,102,-,-
N#C/C(=C\c1c(N2CCC(C(N)=O)CC2)nc2ccccn2c1=O)C(=O)NC1CCCCC1,-,-,-,-,-,-
CCOC(=O)C1=C(C)Nc2sc(C(=O)c3ccc(OC)cc3)c(N)c2C1c1ccc(C(=O)OC)cc1 (centres undefined),-,-,-,-,-,-
CCc1ccc(S(=O)(=O)/N=C2\C=CC(=O)c3ccccc32)cc1,-,-,-,-,-,-
COc1ccc2[nH]c(CN3CCN(CCC(C)C)C(CCO)C3)c(C)c2c1 (centres undefined),60.8,-,-,-,-,-
Cc1nn(-c2ccccc2)c(Cl)c1/C=N/Nc1ccc(S(=O)(=O)Nc2ccccc2C(=O)O)cc1[N+](=O)[O-],-,-,-,96,-,-
C=CCNC(=O)COc1cc(C)ccc1C,-,-,.,.,-,-
COc1cc2c(C#N)c(N3CCCC3)nc(N)c2c(N)n1,-,-,-,-,-,-
CC(C)Cn1c(O)c(/C=C2\C=NN=C2c2ccccc2)sc1=S,-,-,-,90.5,-,-
CC(/C=C/C(=O)c1ccc(C)cc1)=C\c1ccccc1,-,-,-,-,-,-
O=C(Nc1ccccc1-c1nnc(SCc2ccc(Cl)cc2)o1)c1ccccc1,71.2,-,-,.,-,-
CCOc1ccc(CNc2ccc(N3CCN(Cc4ccccc4)CC3)cc2)cc1,-,-,-,-,-,-
COc1cccc(CNC(=O)CCC2CCCN(Cc3cc4ccccc4o3)C2)c1 (centres undefined),62,-,-,-,-,-
C1CCC(CNc2c3c(nc4nnnn24)CCCC3)CC1,68.0,-,-,-,-,-
CCCCC(CCC(=O)Nc1ccc(C(=O)OC)cc1)C(=O)O (centres undefined),-,-,-,-,-,-
CCCC(=O)Nc1sc(Cc2ccccc2)c(C)c1C(N)=O,-,-,-,-,-,-
O=C(COc1ccccc1)Nc1nc(-c2ccncc2)cs1,-,-,-,-,-,-
COc1ccccc1-c1sc2cc3c(cc2c1C#Cc1cncn1C)OCO3,.,-,-,138,-,-
CCCCn1c(=O)c(C(=O)N/N=C/c2ccc(F)cc2)c(O)c2ccccc21,-,-,-,-,-,-
COc1ccccc1NS(=O)(=O)c1cccc(NC(=O)c2[nH]c(C)c(C(C)=O)c2C)c1,-,-,76,-,-,-
CCCCCCSc1ccc(-c2nc3ccc(Cl)cn3c2NCCCC)cc1OC,.,-,.,.,-,-
C=CCC(C(=O)OC)(C(=O)OC)c1ccc(C(F)(F)F)cc1[N+](=O)[O-],-,-,-,-,-,-
COc1ccccc1NC(=O)N1CCN(c2ccnc3cc(Cl)ccc23)CC1,-,-,-,-,-,-
CC(C)c1cccc(OCCCCN(C)C)c1,65,-,.,-,-,-
